Source: ChEMBL document CHEMBL2176992, “Synthesis and structure-activity relationship of (E)-phenoxyacrylic amide derivatives as hypoxia-inducible factor (HIF) 1α inhibitors” (J Med Chem, 2012)
Values after ≈ are worked out from the molar mass of the structure shown. Active and inactive are the calls of the source. The rule behind the calls is not given here.

Legend:
HCT-116 [1] = test: Cytotoxicity against human HCT116 cells assessed as cell viability after 48 hrs by SRB assay; assay type: cell-based; conditions: hct-116, 48 h
Procedure, shortened: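 Cell viability of HCT116 by sulforhodamine B assay under the hypoxic reporter-assay conditions; mean of three experiments.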

[2] = target: T1, Hypoxia-inducible factor 1-alpha (Homo sapiens, UniProt Q16665); test: Inhibition of HIF1alpha in human HCT116 cells under hypoxic condition after 16 hrs by dual luciferase reporter gene assay; assay type: cell-based; conditions: hct-116
Procedure, shortened: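 HRE-luciferase reporter in HCT116 cells under hypoxia (1% O2, 94% N2, 5% CO2); luciferase read-out. IC50 from the mean of three experiments; LW6 positive control.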
Target sequence in this assay (Q16665 whole entry): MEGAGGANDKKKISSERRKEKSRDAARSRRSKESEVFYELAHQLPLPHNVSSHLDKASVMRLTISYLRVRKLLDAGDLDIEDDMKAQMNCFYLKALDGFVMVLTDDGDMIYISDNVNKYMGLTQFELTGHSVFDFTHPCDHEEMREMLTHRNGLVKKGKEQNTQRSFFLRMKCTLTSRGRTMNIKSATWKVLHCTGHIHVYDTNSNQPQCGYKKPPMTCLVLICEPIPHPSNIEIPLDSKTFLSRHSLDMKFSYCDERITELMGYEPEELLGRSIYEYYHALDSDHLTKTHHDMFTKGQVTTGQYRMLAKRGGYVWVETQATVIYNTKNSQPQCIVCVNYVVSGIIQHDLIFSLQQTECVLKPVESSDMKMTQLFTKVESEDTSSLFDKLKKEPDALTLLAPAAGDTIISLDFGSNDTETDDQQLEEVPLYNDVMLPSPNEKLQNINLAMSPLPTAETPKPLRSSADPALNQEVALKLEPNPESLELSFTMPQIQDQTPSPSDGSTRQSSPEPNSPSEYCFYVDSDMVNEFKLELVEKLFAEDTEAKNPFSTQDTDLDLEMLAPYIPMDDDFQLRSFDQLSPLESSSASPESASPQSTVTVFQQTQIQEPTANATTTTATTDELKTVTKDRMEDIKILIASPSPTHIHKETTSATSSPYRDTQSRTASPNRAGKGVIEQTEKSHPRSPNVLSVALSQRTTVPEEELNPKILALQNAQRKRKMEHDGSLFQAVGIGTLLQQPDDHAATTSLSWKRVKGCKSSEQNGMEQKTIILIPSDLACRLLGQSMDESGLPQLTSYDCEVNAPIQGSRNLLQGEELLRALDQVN

[3] = target: T1, Hypoxia-inducible factor 1-alpha; test: Inhibition of HIF1alpha in human HCT116 cells under hypoxic condition at 0.4 uM after 12 hrs by dual luciferase reporter gene assay in presence of dipyridol; assay type: cell-based; conditions: HCT-116
Procedure, shortened: (§1)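 Cells cotransfected with pGL3-HRE-luciferase and pRL-SV40, incubated 24 h, then 4 h hypoxia. Then treated with compound (17-AAG 0.4 μM; test 5 μM) with or without 200 μM dipyridol for 12 h under hypoxia. Firefly luciferase normalised to Renilla.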
Target sequence in this assay (Q16665 whole entry, looked up): as the sequence (Q16665 whole entry) above

[4] = target: T1, Hypoxia-inducible factor 1-alpha; test: Inhibition of HIF1alpha in human HCT116 cells under hypoxic condition at 0.4 uM after 12 hrs by dual luciferase reporter gene assay in absence of dipyridol; assay type: cell-based; conditions: HCT-116; procedure, shortened: as §1
Target sequence in this assay (Q16665 whole entry, looked up): as the sequence (Q16665 whole entry) above

HUVEC [5] = test: Antiangiogenic activity in HUVECs under hypoxic condition assessed as inhibition of tube formation at 2 to 5 uM after 18 hrs; assay type: functional, cell-based; conditions: Homo sapiens
Procedure, shortened: (§2)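 HUVECs seeded on wells coated with ice-cold Matrigel, incubated with compound under 1% O2 for 18 h. Tubule branches photographed; SU11248 as VEGFR-inhibitor positive control.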

HUVEC [6] = test: Cytotoxicity against HUVECs assessed as growth inhibition at 1 to 5 uM after 48 hrs by SRB assay; assay type: cell-based; conditions: human
Procedure, shortened: (§3)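 HUVEC growth inhibition measured by sulforhodamine B assay, run in parallel with the Matrigel tube-formation incubation (compound or SU11248).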

[7] = Kinetic solubility of the compound in water at pH 7.4 by nephlometry; assay type: physicochemical; conditions: read-out: Kinetic_solubility
Procedure, shortened: (§4)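 Kinetic aqueous solubility determined by nephelometry at pH 2, 7.4 and 9; values are the mean of three experiments.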

HCT-116 [8] = test: Downregulation of HIF1alpha mRNA expression in human HCT116 cells under hypoxic condition at 2 to 10 uM by RT-PCR analysis; assay type: functional, cell-based
Procedure, shortened: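 mRNA of HIF-1α and target genes measured by RT-PCR in compound-treated cells.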

HCT-116 [9] = test: Inhibition of HIF1alpha expression in human HCT116 cells under hypoxic condition assessed as decrease in protein accumulation by Western blot analysis; assay type: functional, cell-based
Procedure, shortened: (§5)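 Cells held under hypoxia (1% O2, 94% N2, 5% CO2) with compound at various concentrations; HIF-1α protein in lysates detected by Western blot. LW6 as control; HIF-1β also probed.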

[10] = target: T1, Hypoxia-inducible factor 1-alpha; test: Inhibition of HIF1alpha in human HCT116 cells under hypoxic condition assessed as increase in VHL expression at 2 to 5 uM by dual luciferase reporter gene assay; assay type: cell-based; conditions: HCT-116
Procedure, shortened: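 HCT116 cells were exposed to 0, 2 or 5 μM compound under hypoxia (1% O2, 94% N2, 5% CO2). They were lysed in RIPA buffer, and total lysates were examined for VHL expression.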
Target sequence in this assay (Q16665 whole entry, looked up): as the sequence (Q16665 whole entry) above

[11] = target: T1, Hypoxia-inducible factor 1-alpha; test: Inhibition of HIF1alpha in human HCT116 cells under hypoxic condition assessed as decrease in EPO mRNA expression by RT-PCR analysis; assay type: cell-based; conditions: HCT-116
Procedure, shortened: (§6)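 HCT116 cells were treated under hypoxia (1% O2, 94% N2, 5% CO2), and the 2 μM test level was named. mRNA of HIF-1α and its targets (VEGF, EPO, MMP-9) was measured by RT-PCR.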
Target sequence in this assay (Q16665 whole entry, looked up): as the sequence (Q16665 whole entry) above

[12] = target: T1, Hypoxia-inducible factor 1-alpha; test: Inhibition of HIF1alpha in human HCT116 cells under hypoxic condition assessed as decrease in VEGF mRNA expression by RT-PCR analysis; assay type: cell-based; conditions: HCT-116; procedure, shortened: as §6
Target sequence in this assay (Q16665 whole entry, looked up): as the sequence (Q16665 whole entry) above

[13] = Kinetic solubility of the compound in water at pH 2 by nephlometry; assay type: physicochemical; conditions: read-out: Kinetic_solubility; procedure, shortened: as §4
HCT-116 [14] = test: Antimigratory activity against human HCT116 cells assessed as inhibition of cell migration after 24 hrs by wound healing assay; assay type: functional, cell-based
Procedure, shortened: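 Scratch-wound migration of HCT116 cells formed with culture inserts; cells treated with compound or SU11248 and wound closure observed over 24 h.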

HeLa = test: Inhibition of HIF1alpha expression in human HeLa cells under hypoxic condition assessed as decrease in protein accumulation by Western blot analysis; assay type: functional, cell-based; procedure, shortened: as §5
[15] = target: T1, Hypoxia-inducible factor 1-alpha; test: Inhibition of HIF1alpha in human HCT116 cells under normoxic condition assessed as increase in VHL expression at 2 to 5 uM by dual luciferase reporter gene assay; assay type: cell-based; conditions: HCT-116
Target sequence in this assay (Q16665 whole entry, looked up): as the sequence (Q16665 whole entry) above

[16] = target: T1, Hypoxia-inducible factor 1-alpha; test: Inhibition of HIF1alpha in human HCT116 cells under hypoxic condition at 5 uM after 12 hrs by dual luciferase reporter gene assay in presence of dipyridol; assay type: cell-based; conditions: HCT-116
Procedure, shortened: (§7)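 HCT116 cells were cotransfected with pGL3-HRE-luciferase and pRL-SV40 and incubated 24 h. They were then held under hypoxia 4 h and treated with 5 μM compound for 12 h under hypoxia, with 200 μM dipyridol added where stated. Firefly luciferase was read against Renilla.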

[17] = target: T1, Hypoxia-inducible factor 1-alpha; test: Inhibition of HIF1alpha in human HCT116 cells under hypoxic condition at 5 uM after 12 hrs by dual luciferase reporter gene assay in absence of dipyridol; assay type: cell-based; conditions: HCT-116; procedure, shortened: as §7
HCT-116 [18] = test: Inhibition of HIF1beta expression in human HCT116 cells under hypoxic condition assessed as protein accumulation at 0.05 to 30 uM by Western blot analysis; assay type: functional, cell-based
Procedure, shortened: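 HCT116 cells under hypoxia treated with compound at various concentrations; HIF-1β protein level in lysates assessed by Western blot alongside HIF-1α.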

PC-3 = test: Inhibition of HIF1alpha expression in human PC3 cells under hypoxic condition assessed as decrease in protein accumulation by Western blot analysis; assay type: functional, cell-based; procedure, shortened: as §5
LoVo = test: Inhibition of HIF1alpha expression in human LoVo cells under hypoxic condition assessed as decrease in protein accumulation by Western blot analysis; assay type: functional, cell-based; procedure, shortened: as §5
[19] = target: T1, Hypoxia-inducible factor 1-alpha; test: Inhibition of HIF1alpha in human HCT116 cells under hypoxic condition assessed as decrease in MMP9 mRNA expression by RT-PCR analysis; assay type: cell-based; conditions: HCT-116; procedure, shortened: as §6
[20] = Kinetic solubility of the compound in water at pH 9 by nephlometry; assay type: physicochemical; conditions: read-out: Kinetic_solubility; procedure, shortened: as §4
A549 = test: Inhibition of HIF1alpha expression in human A549 cells under hypoxic condition assessed as decrease in protein accumulation by Western blot analysis; assay type: functional, cell-based; procedure, shortened: as §5
HUVEC [21] = test: Cytotoxicity against HUVECs assessed as growth inhibition at 0.5 to 2 uM after 48 hrs by SRB assay; assay type: cell-based; conditions: human; procedure, shortened: as §3
HUVEC [22] = test: Antiangiogenic activity in HUVECs under hypoxic condition assessed as inhibition of tube formation at 2 uM after 18 hrs; assay type: functional, cell-based; conditions: Homo sapiens; procedure, shortened: as §2

Row | Structure (SMILES) | Activity (HCT-116 [1]) | IC50 [2] | further results
1 | COC(=O)c1cccc(NC(=O)COc2ccc(C34CC5CC(CC(C5)C3)C4)cc2)c1 | > 20 µM | 5.03 µM | 
2 | O=C(/C=C/Oc1ccc(C23CC4CC(CC(C4)C2)C3)cc1)Nc1cccc(C(=O)NCc2ccco2)c1 | > 20 µM | > 20 µM | 
3 | NC(=O)c1cccc(NC(=O)/C=C/Oc2ccc(C34CC5CC(CC(C5)C3)C4)cc2)c1 | > 20 µM | > 20 µM | 
4 | COC(=O)c1cccc(NC(=O)CCOc2ccc(C34CC5CC(CC(C5)C3)C4)cc2)c1 | > 20 µM | 2.54 µM | 
5 | COC(=O)c1cccc(NC(=O)/C=C/Oc2ccc(C34CC5CC(CC(C5)C3)C4)cc2C)c1 | > 20 µM | 4.12 µM | 
6 | COC(=O)c1cccc(NC(=O)CCCOc2ccc(C34CC5CC(CC(C5)C3)C4)cc2)c1 | > 20 µM | 15.8 µM | 
7 | C=CCNC1=C2C[C@@H](C)C[C@H](OC)[C@H](O)[C@@H](C)/C=C(\C)[C@H](OC(N)=O)[C@@H](OC)/C=C\C=C(/C)C(=O)NC(=CC1=O)C2=O |  |  | inhibition [3]: Active; inhibition [4]: Active
8 | O=C(/C=C/Oc1ccc(C23CC4CC(CC(C4)C2)C3)cc1)Nc1cccc(C(=O)OCCN2CCOCC2)c1 | > 20 µM | 0.12 µM | inhibition (HUVEC [5]): Active; Activity (HUVEC [6]): Non-toxic; solubility kinetic [7]: 113 µM (≈ 60 µg/mL); Activity (HCT-116 [8]): inactive; inhibition (HCT-116 [9]): Dose-dependent effect; inhibition [10]: Active; inhibition [11]: Dose-dependent effect; inhibition [12]: Dose-dependent effect; solubility kinetic [13]: 45.1 µM (≈ 23.9 µg/mL); inhibition (HCT-116 [14]): Active; inhibition (HeLa): Dose-dependent effect; inhibition [15]: Active; inhibition [16]: inactive; inhibition [17]: Active; inhibition (HCT-116 [18]): inactive; inhibition (PC-3): Dose-dependent effect; inhibition (LoVo): Dose-dependent effect; inhibition [19]: Dose-dependent effect; solubility kinetic [20]: 61.3 µM (≈ 32.5 µg/mL); inhibition (A549): Dose-dependent effect
9 | CC(C)NC(=O)c1cccc(NC(=O)/C=C/Oc2ccc(C34CC5CC(CC(C5)C3)C4)cc2)c1 | > 20 µM | > 20 µM | 
10 | COCCOC(=O)c1cccc(NC(=O)/C=C/Oc2ccc(C34CC5CC(CC(C5)C3)C4)cc2)c1 | > 20 µM | 1.84 µM | 
11 | CN(C)CCOC(=O)c1cccc(NC(=O)/C=C/Oc2ccc(C34CC5CC(CC(C5)C3)C4)cc2)c1 | > 20 µM | 2.62 µM | 
12 | CS(=O)(=O)c1cccc(NC(=O)/C=C/Oc2ccc(C34CC5CC(CC(C5)C3)C4)cc2)c1 | > 20 µM | 1.18 µM | 
13 | COC(=O)c1ccc(NC(=O)/C=C/Oc2ccc(C34CC5CC(CC(C5)C3)C4)cc2)cc1 | > 20 µM | 2.17 µM | 
14 | COC(=O)c1cccc(NC(=O)/C=C/Oc2ccc(C34CC5CC(CC(C5)C3)C4)cc2)c1 | > 20 µM |  | solubility kinetic [7]: 6.56 µM (≈ 2.83 µg/mL); solubility kinetic [13]: 4.25 µM (≈ 1.83 µg/mL); solubility kinetic [20]: 12.2 µM (≈ 5.27 µg/mL)
15 | CCOC(=O)c1cccc(NC(=O)/C=C/Oc2ccc(C34CC5CC(CC(C5)C3)C4)cc2)c1 | > 20 µM | 0.82 µM | 
16 | O=C(/C=C/Oc1ccc(C23CC4CC(CC(C4)C2)C3)cc1)Nc1cccc(C(=O)NCCc2ccncc2)c1 | > 20 µM | 1.34 µM | 
17 | NS(=O)(=O)c1cccc(NC(=O)/C=C/Oc2ccc(C34CC5CC(CC(C5)C3)C4)cc2)c1 | > 20 µM | 2.38 µM | 
18 | COC(=O)c1cc(NC(=O)/C=C/Oc2ccc(C34CC5CC(CC(C5)C3)C4)cc2)ccc1O | > 20 µM | > 20 µM | 
19 | O=C(/C=C/Oc1ccc(C23CC4CC(CC(C4)C2)C3)cc1)Nc1cccc(C(=O)NCCN2CCOCC2)c1 | > 20 µM | 1.07 µM | 
20 | O=C(/C=C/Oc1ccc(C23CC4CC(CC(C4)C2)C3)cc1)Nc1cccc(C(=O)OCCN2CCCC2)c1 | > 20 µM | 1.35 µM | 
21 | COC(=O)c1cccc(NC(=O)/C=C/Oc2ccc(C(C)(C)C)cc2)c1 | > 20 µM | 6.03 µM | 
22 | CCN(CC)CCNC(=O)c1c(C)[nH]c(/C=C2\C(=O)Nc3ccc(F)cc32)c1C [SUNITINIB] |  |  | inhibition (HCT-116 [14]): Active; Activity (HUVEC [21]): Non-toxic; inhibition (HUVEC [22]): Active
23 | O=C(/C=C/Oc1ccc(C23CC4CC(CC(C4)C2)C3)cc1)Nc1cccc(C(=O)NCCCn2ccnc2)c1 | > 20 µM | 1.85 µM | 
24 | O=C(/C=C/Oc1ccc(C23CC4CC(CC(C4)C2)C3)cc1)Nc1cccc(C(=O)O)c1 | > 20 µM | > 20 µM | 
25 | COC(=O)c1cccc(NC(=O)/C=C/Oc2ccc(C(C)(C)CC(C)(C)C)cc2)c1 | > 20 µM | 1.04 µM | 
26 | COC(=O)c1ccc(O)c(NC(=O)COc2ccc(C34CC5CC(CC(C5)C3)C4)cc2)c1 | > 20 µM | 2.44 µM | solubility kinetic [7]: 6.85 µM (≈ 2.98 µg/mL); solubility kinetic [13]: 68.2 µM (≈ 29.7 µg/mL); solubility kinetic [20]: 44.9 µM (≈ 19.6 µg/mL)
